Experimental data from ChEMBL document CHEMBL6177921, “Enhancing the antimycobacterial efficacy of pyridine-4-carbohydrazide: linkage to additional antimicrobial agents via oxocarboxylic acids” (RSC Med Chem, 2025).
In brackets after ≈: the same amount, converted by molar mass.

Experiments:
[1] = tested on: Mycobacterium tuberculosis; assay: Antimycobacterial activity against multidrug sensitive Mycobacterium tuberculosis H37Rv CNCTC 331/88 assessed as bacterial growth inhibition incubated for 14 days by two-fold serial dilution method; type: functional; conditions: H37Rv CNCTC 331/88, 336 h, time 14 day
[2] = tested on: Mycobacterium tuberculosis; assay: Antimycobacterial activity against Mycobacterium tuberculosis H37Rv CNCTC 331/88 assessed as bacterial growth inhibition incubated for 21 days by two fold serial dilution method; type: functional; conditions: H37Rv CNCTC 331/88, 504 h, time 21 day
[3] = tested on: Mycobacterium avium; assay: Antimycobacterial activity against INH/RIF/rifabutin/OFX/EMB resistant Mycobacterium avium CNCTC 330/88 assessed as bacterial growth inhibition incubated for 14 days by two-fold serial dilution method; type: functional; conditions: CNCTC 330/88, 336 h, time 14 day
In short: (§1)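 M. avium CNCTC 330/88 (stock suspension dilution 10−5) grown in Šula's semisynthetic liquid medium; two-fold serial dilutions 1000 to 1 μM from DMSO stocks (final DMSO 1.0% v/v); final load 1.5 × 10^5 CFU mL−1; MIC read visually as lowest concentration giving complete growth inhibition after 14 and 21 days.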

[4] = tested on: Mycobacterium avium; assay: Antimycobacterial activity against INH/RIF/rifabutin/OFX/EMB resistant Mycobacterium avium CNCTC 330/88 assessed as bacterial growth inhibition incubated for 21 days by two-fold serial dilution method; type: functional; conditions: CNCTC 330/88, 504 h, time 21 day; in short: as §1
[5] = tested on: Mycobacterium kansasii; assay: Antimycobacterial activity against INH/RIF/rifabutin/OFX/EMB Mycobacterium kansasii CNCTC 6509/96 clinical isolate assessed as bacterial growth inhibition incubated for 7 days by two-fold serial dilution method; type: functional; conditions: CNCTC 6509/96, 168 h, time 7 day
In short: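 Šula's liquid semisynthetic medium; M. kansasii clinical isolate 6509/96 used at stock dilution 10−4, final ~1.5 × 10^5 CFU mL−1. Two-fold dilutions ran 1000–1 μM with final DMSO 1.0% (v/v). MIC was read visually as complete growth inhibition after 7, 14 and 21 days.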

[6] = tested on: Mycobacterium kansasii; assay: Antimycobacterial activity against multi-drug resistant Mycobacterium kansasii CNCTC 6509/96 clinical isolate assessed as bacterial growth inhibition incubated for 14 days by two-fold serial dilution method; type: functional; conditions: CNCTC 6509/96, 336 h, time 14 day
In short: (§2)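 M. kansasii clinical isolate 6509/96 (stock dilution 10−4) in Šula's semisynthetic liquid medium; two-fold serial dilutions 1000 to 1 μM, DMSO final 1.0% v/v; final load 1.5 × 10^5 CFU mL−1; MIC read visually as complete growth inhibition at 7, 14 and 21 days.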

[7] = tested on: Mycobacterium kansasii; assay: Antimycobacterial activity against multi-drug resistant Mycobacterium kansasii clinical isolate CNCTC 6509/96 assessed as bacterial growth inhibition incubated for 21 days by two-fold serial dilution method; type: functional; conditions: CNCTC 6509/96, 504 h, time 21 day; in short: as §2
[8] = tested on: Candida albicans; assay: Antifungal activity against Candida albicans ATCC 24443 measured after 24 to 48 hrs by microdilution broth method; type: functional; conditions: time 24-48 hrs
In short: (§3)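 Yeast broth microdilution per EUCAST, slightly modified. Medium was RPMI-1640 with 2% glucose, MOPS-buffered to pH 7.0. Compounds were tested at 0.98–500 μM with final DMSO ≤1.0% (v/v). Inoculum came from 18–24 h cultures, final ~1–5 × 10^5 CFU mL−1. Plates were incubated statically, dark and humidified, at 35 ± 2 °C. MIC was read visually at 24 and 48 h (no visible growth).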

[9] = tested on: Candida albicans; assay: Antifungal activity against Candida albicans CCM 8320 measured after 24 to 48 hrs by microdilution broth method; type: functional; conditions: time 24-48 hrs; in short: as §3
[10] = tested on: Pichia kudriavzevii; assay: Antifungal activity against Candida krusei ATCC 6258 measured after 24 to 48 hrs by microdilution broth method; type: functional; conditions: time 24-48 hrs; in short: as §3
[11] = tested on: Pichia kudriavzevii; assay: Antifungal activity against Candida krusei CCM 8271 measured after 24 to 48 hrs by microdilution broth method; type: functional; conditions: time 24-48 hrs; in short: as §3
[12] = tested on: Candida parapsilosis; assay: Antifungal activity against Candida parapsilosis ATCC 22019 measured after 24 to 48 hrs by microdilution broth method; type: functional; conditions: Lodderomyces parapsilosis, time 24-48 hrs; in short: as §3
[13] = tested on: Candida parapsilosis; assay: Antifungal activity against Candida parapsilosis CCM 8260 measured after 24 to 48 hrs by microdilution broth method; type: functional; conditions: Lodderomyces parapsilosis, time 24-48 hrs; in short: as §3
[14] = tested on: Candida tropicalis; assay: Antifungal activity against Candida tropicalis ATCC 750 measured after 24 to 48 hrs by microdilution broth method; type: functional; conditions: time 24-48 hrs; in short: as §3
[15] = tested on: Candida tropicalis; assay: Antifungal activity against Candida tropicalis CCM 8264 measured after 24 to 48 hrs by microdilution broth method; type: functional; conditions: time 24-48 hrs; in short: as §3
[16] = tested on: Aspergillus fumigatus; assay: Antifungal activity against Aspergillus fumigatus ATCC 204305 measured after 24 to 48 hrs by microdilution broth method; type: functional; conditions: time 24-48 hrs
In short: (§4)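 Filamentous fungi tested by broth microdilution per EUCAST with minor changes. Compounds were tested at 0.98–500 μM with final DMSO ≤1.0% (v/v). Plates were incubated statically, dark and humidified, at 35 ± 2 °C for 24 and 48 h. MIC was the lowest concentration showing no visible growth.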

[17] = tested on: Aspergillus flavus; assay: Antifungal activity against Aspergillus flavus CCM 8363 measured after 24 to 48 hrs by microdilution broth method; type: functional; conditions: time 24-48 hrs; in short: as §4
[18] = tested on: Lichtheimia corymbifera; assay: Antifungal activity against Lichtheimia corymbifera CCM 8077 measured after 24 to 48 hrs by microdilution broth method; type: functional; conditions: time 24-48 hrs; in short: as §4
[19] = tested on: Trichophyton interdigitale; assay: Antifungal activity against Trichophyton interdigitale ATCC 9533 measured after 24 to 48 hrs by microdilution broth method; type: functional; conditions: time 24-48 hrs
[20] = tested on: Trichophyton interdigitale; assay: Antifungal activity against Trichophyton interdigitale CCM 8377 measured after 24 to 48 hrs by microdilution broth method; type: functional; conditions: time 24-48 hrs
[21] = Hemolytic activity in human Red blood cells assessed as hemolysis rate incubated for 1 hr by absorbance based spectrophotometric analysis relative to control; type: toxicity, cell-based, Erythrocyte; conditions: read-out: Activity
In short: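 Human erythrocyte suspension mixed 1:1 with compound in Hartmann's solution at final 125 μM, final DMSO 1.0% (v/v), 37 °C for 1 h. After centrifugation, released haemoglobin in the supernatant was read at 405 nm. Negative control was hRBCs with 1.0% DMSO; positive control was hRBCs sonicated for 1 min.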

SMILES	MIC [1] [µM]	MIC [2] [µM]	MIC [3] [µM]	MIC [4] [µM]	MIC [5] [µM]	MIC [6] [µM]	MIC [7] [µM]	MIC [8] [µM]	MIC [9] [µM]	MIC [10] [µM]	MIC [11] [µM]	MIC [12] [µM]	MIC [13] [µM]	MIC [14] [µM]	MIC [15] [µM]	MIC [16] [µM]	MIC [17] [µM]	MIC [18] [µM]	MIC [19] [µM]	MIC [20] [µM]	also measured
C/C(=N\NC(=O)c1ccncc1)C(=O)Nc1ccccc1Oc1ccccc1	0.25 (≈ 0.0936 µg/mL)	0.5 (≈ 0.187 µg/mL)	≥ 1000	≥ 1000	4 (≈ 1.5 µg/mL)	8 (≈ 3 µg/mL)	16 (≈ 5.99 µg/mL)	> 500	> 500	> 500	> 500	> 500	> 500	> 500	> 500	> 500	> 500	> 500	> 500	> 500	
COc1ccc(NS(=O)(=O)c2ccc(NC(=O)/C(C)=N/NC(=O)c3ccncc3)cc2)nn1	1 (≈ 0.469 µg/mL)	1 (≈ 0.469 µg/mL)	≥ 1000	≥ 1000	32 (≈ 15 µg/mL)	32 (≈ 15 µg/mL)	32 (≈ 15 µg/mL)	> 500	> 500	> 500	> 500	> 500	> 500	> 500	> 500	> 500	> 500	> 500	> 500	> 500	
C/C(=N\NC(=O)c1ccncc1)C(=O)Nc1ccc(S(=O)(=O)Nc2cc(C)on2)cc1	0.5 (≈ 0.221 µg/mL)	1 (≈ 0.442 µg/mL)	1000 (≈ 442 µg/mL)	≥ 1000	16 (≈ 7.08 µg/mL)	32 (≈ 14.2 µg/mL)	32 (≈ 14.2 µg/mL)	> 500	> 500	> 500	> 500	> 500	> 500	> 500	> 500	> 500	> 500	> 500	> 500	> 500	
COc1cnc(NS(=O)(=O)c2ccc(NC(=O)/C(C)=N/NC(=O)c3ccncc3)cc2)nc1	2 (≈ 0.939 µg/mL)	2 (≈ 0.939 µg/mL)	≥ 1000	≥ 1000	32 (≈ 15 µg/mL)	32 (≈ 15 µg/mL)	32 (≈ 15 µg/mL)	> 500	> 500	> 500	> 500	> 500	> 500	> 500	> 500	> 500	> 500	> 500	> 500	> 500	
C/C(=N\NC(=O)c1ccncc1)C(=O)Nc1ccc(Oc2ccc(Cl)cc2)c(Cl)c1	0.5 (≈ 0.222 µg/mL)	0.5 (≈ 0.222 µg/mL)	500 (≈ 222 µg/mL)	500 (≈ 222 µg/mL)	32 (≈ 14.2 µg/mL)	64 (≈ 28.4 µg/mL)	64 (≈ 28.4 µg/mL)	> 500	> 500	> 500	> 500	> 500	> 500	> 500	> 500	> 500	> 500	> 500	> 500	> 500	
C/C(=N\NC(=O)c1ccncc1)C(=O)Nc1ccc(S(N)(=O)=O)cc1	2 (≈ 0.723 µg/mL)	2 (≈ 0.723 µg/mL)	≥ 1000	≥ 1000	32 (≈ 11.6 µg/mL)	64 (≈ 23.1 µg/mL)	64 (≈ 23.1 µg/mL)	> 500	> 500	> 500	> 500	> 500	> 500	> 500	> 500	> 500	> 500	> 500	> 500	> 500	
C/C(=N\NC(=O)c1ccncc1)C(=O)Nc1ccc(S(=O)(=O)Nc2nccs2)cc1	1 (≈ 0.444 µg/mL)	1 (≈ 0.444 µg/mL)	≥ 1000	≥ 1000	16 (≈ 7.11 µg/mL)	16 (≈ 7.11 µg/mL)	16 (≈ 7.11 µg/mL)	> 500	> 500	> 500	> 500	> 500	> 500	> 500	> 500	> 500	> 500	> 500	> 500	> 500	
C/C(=N\NC(=O)c1ccncc1)C(=O)Nc1ccc(-c2ccccc2)cc1	≤ 0.25	≤ 0.25	> 250	> 250	8 (≈ 2.87 µg/mL)	8 (≈ 2.87 µg/mL)	16 (≈ 5.73 µg/mL)														hemolysis at 1 h [21]: 0.01%
C/C(=N\NC(=O)c1ccncc1)C(=O)Nc1ccc(Oc2ccc(Cl)cc2)cc1	0.5 (≈ 0.204 µg/mL)	0.5 (≈ 0.204 µg/mL)	500 (≈ 204 µg/mL)	500 (≈ 204 µg/mL)	1 (≈ 0.409 µg/mL)	2 (≈ 0.818 µg/mL)	4 (≈ 1.64 µg/mL)	> 500	> 500	> 500	> 500	> 500	> 500	> 500	> 500	> 500	> 500	> 500	> 500	> 500	
C/C(=N\NC(=O)c1ccncc1)C(=O)Nc1ccc(S(=O)(=O)Nc2ncccn2)cc1	2 (≈ 0.879 µg/mL)	2 (≈ 0.879 µg/mL)	1000 (≈ 439 µg/mL)	≥ 1000	32 (≈ 14.1 µg/mL)	64 (≈ 28.1 µg/mL)	64 (≈ 28.1 µg/mL)	> 500	> 500	> 500	> 500	> 500	> 500	> 500	> 500	> 500	> 500	> 500	> 500	> 500	
C/C(=N\NC(=O)c1ccncc1)C(=O)Nc1ccc(S(=O)(=O)Nc2nc(C)cc(C)n2)cc1	1 (≈ 0.468 µg/mL)	1 (≈ 0.468 µg/mL)	500 (≈ 234 µg/mL)	500 (≈ 234 µg/mL)	16 (≈ 7.48 µg/mL)	32 (≈ 15 µg/mL)	32 (≈ 15 µg/mL)	> 500	> 500	> 500	> 500	> 500	> 500	> 500	> 500	> 500	> 500	> 500	> 500	> 500	
CC[C@@H](CO)NCCN[C@@H](CC)CO [ETHAMBUTOL]																					hemolysis at 1 h [21]: 0.01%
NNC(=O)c1ccncc1 [ISONIAZID]	1 (≈ 0.137 µg/mL)	1 (≈ 0.137 µg/mL)	> 250	> 250	8 (≈ 1.1 µg/mL)	8 (≈ 1.1 µg/mL)	16 (≈ 2.19 µg/mL)														hemolysis at 1 h [21]: 0.01%
NC(=O)c1cnccn1 [PYRAZINAMIDE]																					hemolysis at 1 h [21]: 0.01%
CO[C@H]1/C=C/O[C@@]2(C)Oc3c(C)c(O)c4c(O)c(c(/C=N/N5CCN(C)CC5)c(O)c4c3C2=O)NC(=O)/C(C)=C\C=C\[C@H](C)[C@H](O)[C@@H](C)[C@@H](O)[C@@H](C)[C@H](OC(C)=O)[C@@H]1C [RIFAMPIN]																					hemolysis at 1 h [21]: 0.01%
